High-throughput results: PubChem BioAssay, several laboratories
Shown are actives, neighbours in structure and some others; about 4.1% of the full set was active somewhere.
H9c2 TAG inh = inhibitors of triacylglycerol accumulation, primary screen, cell-based, uHTS, fluorescence, H9c2; H9c2 cells, Nile Red lipid (TAG) fluorescence; cells loaded with 200 µM oleic acid; inhibition, % at 12.5 µM; 230,000 compounds, 0.66% hits;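 active = pattern-corrected inhibition of lipid staining of at least 50% with the nuclear-stain viability signal not falling by more than 50%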;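 also: 0% = DMSO wells and 100% = triacsin C control wells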
TbMetRS inhib = T. brucei MetRS inhibitors, primary screen, biochemical, luminescence; methionyl-tRNA synthetase (Trypanosoma brucei brucei); purified T. brucei MetRS, ATP depletion, Kinase-Glo luminescence; inhibition, % at 11.9 µM; 360,000 compounds, 0.4% hits; AID 624268, 2012;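 active = inhibition above a per-plate cutoff of the control wells' mean inhibition plus 3 SD, cut at about 5.5% in these data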;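 also: 0% = DMSO wells median and 100% = median of wells with control inhibitor compound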
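System: purified T. brucei MetRS enzyme / Detection: Kinase-Glo luciferase luminescence reporting remaining unconsumed ATP / Medium: HEPES buffer with MgCl2, KCl, DTT, spermine, BSA, pyrophosphatase / Replication: singlicate, one well per compound / Evaluation: percent inhibition relative to median high and low control wells / Schedule: 2 h aminoacylation at 25 °C after 15 min preincubation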
Efflux pump inh = inhibitors of Candida efflux pumps in yeast, primary screen, S. cerevisiae, Nile Red, multiplex; S. cerevisiae Candida pump triplex; 330,000 compounds, 0.44% hits; AID 485275, 2010; inhibition, % at 10 µM;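 active = plate passing quality check with inhibition over a set limit, or well fluorescence over plate mean plus 4 SD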;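 also: Nile Red retained in pooled yeast measured as flow cytometry median fluorescence; 0% = buffer negative control and 100% = Enniatin B positive control; higher means more Nile Red kept so more efflux inhibition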
SMARCA2 activ = SMARCA2 (BRM) function activators, primary screen, cell-based, luminescence, high throughput; MG213 cells, MMTV-luciferase reporter, dexamethasone, overnight; activation, % at 9.1 µM; 370,000 compounds, 1% hits; AID 652017, 2013; in the data active = activation above about 7.8%;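 also: 0% = vehicle wells and 100% = reference activator wells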
AHR act = AHR activators, primary screen, cell-based, luminescence, luciferase reporter, human | Aryl hydrocarbon receptor (Homo sapiens), P35869 | AHR-responsive luciferase reporter cells | activation, % at 5 µM | 320,000 compounds, 2.5% hits | AID 2796, 2010; in the data active = activation above about 47%;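 also: 0% = vehicle wells and 100% = reference agonist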
Target sequence (P35869 whole entry, looked up): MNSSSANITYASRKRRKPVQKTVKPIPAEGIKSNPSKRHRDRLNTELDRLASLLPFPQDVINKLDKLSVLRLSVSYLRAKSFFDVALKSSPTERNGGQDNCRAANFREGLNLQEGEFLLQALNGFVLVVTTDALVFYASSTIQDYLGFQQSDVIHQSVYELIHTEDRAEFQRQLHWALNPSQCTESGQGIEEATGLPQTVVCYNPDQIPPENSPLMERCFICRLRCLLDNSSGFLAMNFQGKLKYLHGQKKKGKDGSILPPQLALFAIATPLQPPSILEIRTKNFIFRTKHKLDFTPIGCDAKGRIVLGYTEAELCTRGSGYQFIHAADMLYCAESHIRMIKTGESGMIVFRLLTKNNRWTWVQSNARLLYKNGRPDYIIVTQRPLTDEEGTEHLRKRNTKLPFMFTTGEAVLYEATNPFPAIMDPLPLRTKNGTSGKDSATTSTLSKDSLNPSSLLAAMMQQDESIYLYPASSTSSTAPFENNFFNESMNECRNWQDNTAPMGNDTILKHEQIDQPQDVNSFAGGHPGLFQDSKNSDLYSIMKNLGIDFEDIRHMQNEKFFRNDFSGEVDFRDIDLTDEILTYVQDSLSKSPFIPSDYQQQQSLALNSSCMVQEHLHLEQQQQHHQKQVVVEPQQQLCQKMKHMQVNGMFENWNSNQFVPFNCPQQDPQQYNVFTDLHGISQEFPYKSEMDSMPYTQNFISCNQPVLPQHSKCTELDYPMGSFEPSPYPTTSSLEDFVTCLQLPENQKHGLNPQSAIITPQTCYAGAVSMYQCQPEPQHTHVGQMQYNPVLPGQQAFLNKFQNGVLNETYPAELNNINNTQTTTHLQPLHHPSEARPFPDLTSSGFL
Yeast cmpd fluor = counter-screen for efflux pump inhibitors: compound fluorescence; shares compounds with Efflux pump inh; S. cerevisiae AD/pABC3, flow cytometry; fluorescence ratio to DMSO, % at 10 µM; 1,700 compounds, 4% hits;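 active = fluorescence ratio to DMSO above its plate's cutoff, the plate mean ratio plus 5 SD, cut at about 210% in these data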;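 also: unstained yeast with no Nile Red so the signal is compound autofluorescence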
CaMdr1 efflux inh = inhibitors of Candida albicans Mdr1 efflux, confirmation, flow cytometry, singleplex, Cherry Pick1 set; shares compounds with Efflux pump inh; S. cerevisiae AD/CaMDR1, Nile Red efflux; inhibition, % at 10 µM; 1,700 compounds, 1% hits; in the data active = inhibition above about 26%;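 also: 0% = DMSO vehicle and 100% = reference inhibitor; higher means more Nile Red retained so more efflux inhibition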
CaCdr2 efflux inh = inhibitors of Candida albicans Cdr2 efflux pump, confirmation, S. cerevisiae AD/CaCDR2, flow cytometry, cherry pick 1, singleplex | Nile Red retention ratio vs DMSO, % at 10 µM | Nile Red retention | 1,700 compounds, 4% hits | shares compounds with Efflux pump inh; in the data active = Nile Red retention ratio vs DMSO above about 190%;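 also: higher ratio means more blocking of Cdr2 efflux of the dye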
Cdr1 pump inh = inhibitors of Candida albicans Cdr1 efflux pump, confirmation, S. cerevisiae AD/CaCDR1, flow cytometry, cherry pick 1, singleplex. 1,700 compounds, 1% hits. shares compounds with Efflux pump inh. Nile Red efflux. inhibition, % at 10 µM. AID 588522, 2011;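 active = inhibition above the screen-wide mean plus twice its standard deviation, cut at about 32% in these data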
Active calls of the source: *; . = no result given.

SMILES	H9c2 TAG inh	TbMetRS inhib	Efflux pump inh	SMARCA2 activ	AHR act	Yeast cmpd fluor	CaMdr1 efflux inh	CaCdr2 efflux inh	Cdr1 pump inh
Cc1ccc(CNS(=O)(=O)c2ccc3c(c2)CCN3C(=O)C2CCC2)cc1	.	0	0	-2	0	102	0	99	0
Cc1nn(-c2ccccc2)c2c1C(c1ccc([N+](=O)[O-])cc1)N1C(=N2)C(=O)Nc2ccccc21 (stereo unspecified)	-36	0	0	-2	9	99	0	87	0
Cc1sc2ncnc(SCC(=O)NC(C)C(C)C)c2c1C (stereo unspecified)	5	0	0.8*	-4	6	109	0	112	0
NS(=O)(=O)c1ccc(CCNC(=O)c2cc(-c3ccccc3)nc3ccccc23)cc1	.	0	21*	0	12	108	0	94	0
CCOC(=O)[C@@]12CN(C(=O)OC(C)(C)C)CC=C1N(Cc1ccc(OC)cc1)C(=O)[C@H]2CC(=O)N1CCOCC1	.	.	.	-4	.	.	.	.	.
N/C(=N\C(=O)OCc1ccccc1)N(Cc1ccccc1)C(C#CC1=CCCCC1)Cc1ccccc1 (stereo unspecified)	.	.	.	-4	.	.	.	.	.
Cc1ccc(-n2nc3c(=O)n(CC(=O)NCCc4cccs4)nc(C)c3c2C)cc1	.	0	0	0	9	98	0	98	0
O=C(COC(=O)c1c(Cl)cccc1Cl)NCC1CCCO1 (stereo unspecified)	5	-1	9.0*	1	-9	111	0	119	0
O=C1NC(=S)S/C1=C\c1ccc(SCc2ccccc2)o1	.	0	4.5*	-5	47	121	0	187*	0
CN1CCCN(C(=O)CSc2nnc(-c3cccnc3)n2C2CCCCC2)CC1	.	.	.	0	.	.	.	.	.
c1cncc(C2Nc3ccccc3-c3nc4ccccc4n32)c1 (stereo unspecified)	.	-1	0	1	43	.	.	.	.
O=C(/C=C/c1ccccc1Cl)NCCc1ccccc1	.	1	3.3*	.	6	102	0	112	0
CC(C)(C)C(=O)CSc1nc2c(c(-c3cccs3)c1C#N)CCC2	23	-1	0.5*	-2	6	105	0	110	0
Cc1ccccc1N1CCN(C(=O)CCn2nnc3ccccc32)CC1	.	.	.	3	.	.	.	.	.
CC(C)NC(=O)OC[C@H]1O[C@H](C#Cc2ccc(C(C)(C)C)cc2)C=C[C@H]1O	.	.	.	-4	.	.	.	.	.
COC1=C[C@H](C(=O)NCc2ccc(Cl)cc2)C(C)C(c2ccccc2)CC1=O (stereo partly specified)	.	.	.	2	.	.	.	.	.
O=C(Nc1cc(Cl)ccc1F)C1CCCN1S(=O)(=O)c1cccc2cccnc12 (stereo unspecified)	.	.	.	-3	.	.	.	.	.
COc1cc(/C=C(\C#N)c2nc3ccccc3n2C)cc(OC)c1O	-3	2	1.0*	-4	12	100	0	108	0
COC(=O)C1=C(C)N(Cc2ccc(C(F)(F)F)cc2)C(=NCc2ccc(OC)cc2)NC1c1ccccc1 (stereo unspecified)	.	.	.	-9	.	.	.	.	.
Cc1cccc(NC(=O)N2CCC(N(C)CCC(C)C)CC2)c1	.	.	.	-5	.	.	.	.	.
CC(C)=CCC/C(C)=C/CN1C(=O)N(c2ccc(F)cc2)[C@H]2C[C@@H](c3ccccc3)[C@@H](C)[C@@H](C(=O)N3CCOCC3)C[C@H]21	.	.	.	-8	.	.	.	.	.
C=CCn1c(=O)[nH]c2nc3cc(N=CN(C)C)c(C)cc3nc2c1=O	3	0	1.7*	1	68*	147	0	87	0
C=CCN(CC#CC(=C)C)Cc1ccccc1	.	.	.	-3	.	.	.	.	.
Cc1ccc(NC(=O)c2sccc2SCc2cccc(C(F)(F)F)c2)cc1	.	0	0	-2	4	.	.	.	.
S=C(/N=c1/sccn1Cc1ccccc1)NC1CC1	.	0	1.3*	-5	10	101	0	106	0
SMILES	H9c2 TAG inh	TbMetRS inhib	Efflux pump inh	SMARCA2 activ	AHR act	Yeast cmpd fluor	CaMdr1 efflux inh	CaCdr2 efflux inh	Cdr1 pump inh
O=C(NCCCN1CCCC1=O)c1cccnc1	.	0	5.9*	-2	-1	95	0	91	0
COC(=O)C1=COC(C)C2CN3CCc4c([nH]c5cc(OC)c(OC)cc45)C3CC12 (stereo unspecified)	.	1	0.9*	1	4	107	0	119	0
COc1ccc(CNC(=O)c2ccc(C(C)(C)C)cc2)cc1	1	-1	0	6	12	.	.	.	.
O=C(OCC(=O)c1ccccc1Cl)c1cnccn1	.	1	14*	-2	-1	100	0	114	0
COc1ccc(S(=O)(=O)Nc2ccc(O)c(Sc3ncn[nH]3)c2)cc1	.	-1	0	-3	2	81	0	95	0
O=C(N/N=C\c1ccc(Cl)cc1Cl)c1sccc1-n1cccc1	-11	-1	0	1	19	.	.	.	.
Cc1ccc2nc(-c3ccc(NC(=O)CCS(=O)(=O)c4ccccc4)cc3)sc2c1	7	0	0.5*	1	-13	112	0	114	0
O=c1[nH][nH]c(-c2ccccc2O)c1C(C[N+](=O)[O-])c1ccccc1 (stereo unspecified)	.	0	5.5*	-1	6	108	0	104	0
Cc1ccc(-c2nnc(SCC(=O)Nc3ccc4c(c3)OCCO4)n2-c2ccc(C)cc2)cc1	.	.	.	-5	.	.	.	.	.
